Measurements as given in ChEMBL document CHEMBL1124475, “The thieno[3,2-c]pyridine and furo[3,2-c]pyridine rings: new pharmacophores with potential antipsychotic activity” (J Med Chem, 1989).
pIC50: −log10 of the molar value. The source made the active and inactive calls. The rule behind the calls is not given here.

Experiments:
[1] = molecular target: Serotonin 1 (5-HT1) receptor (Rattus norvegicus, UniProt P28564+P30940+P19327+P28565); test: Ability to bind at 5-hydroxytryptamine 1 receptor of rat hippocampus by displacing [3H]5-HT; format: tissue-based
Outline: (§1)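 Rat receptor radioligand displacement, five test-ligand concentrations used to calculate IC50, each assay in duplicate. Some compounds determined four times (in duplicate), with mean IC50 reported.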

[2] = molecular target: T1, Adrenergic receptor alpha-1 (Rattus norvegicus, UniProt P15823+P23944+P43140); test: Ability to bind at alpha-1 adrenergic receptor by displacing [3H]WB-4101; format: protein assay; outline: as §1
T1 sequence (P15823 whole entry): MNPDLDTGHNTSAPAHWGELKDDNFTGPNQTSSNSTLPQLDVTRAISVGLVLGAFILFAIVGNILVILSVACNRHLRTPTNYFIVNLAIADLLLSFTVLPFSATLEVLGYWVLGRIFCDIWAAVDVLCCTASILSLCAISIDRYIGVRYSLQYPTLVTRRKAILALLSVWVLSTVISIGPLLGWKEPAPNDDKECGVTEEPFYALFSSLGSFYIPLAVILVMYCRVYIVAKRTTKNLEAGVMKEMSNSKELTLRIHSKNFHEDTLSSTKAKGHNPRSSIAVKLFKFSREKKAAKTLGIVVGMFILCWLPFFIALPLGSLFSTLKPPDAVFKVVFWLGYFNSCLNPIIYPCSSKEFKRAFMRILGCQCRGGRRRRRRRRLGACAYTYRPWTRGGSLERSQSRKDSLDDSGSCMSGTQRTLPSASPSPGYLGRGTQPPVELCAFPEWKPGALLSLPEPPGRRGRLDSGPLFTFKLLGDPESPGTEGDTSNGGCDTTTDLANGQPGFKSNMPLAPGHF
T1 sequence (P23944 whole entry): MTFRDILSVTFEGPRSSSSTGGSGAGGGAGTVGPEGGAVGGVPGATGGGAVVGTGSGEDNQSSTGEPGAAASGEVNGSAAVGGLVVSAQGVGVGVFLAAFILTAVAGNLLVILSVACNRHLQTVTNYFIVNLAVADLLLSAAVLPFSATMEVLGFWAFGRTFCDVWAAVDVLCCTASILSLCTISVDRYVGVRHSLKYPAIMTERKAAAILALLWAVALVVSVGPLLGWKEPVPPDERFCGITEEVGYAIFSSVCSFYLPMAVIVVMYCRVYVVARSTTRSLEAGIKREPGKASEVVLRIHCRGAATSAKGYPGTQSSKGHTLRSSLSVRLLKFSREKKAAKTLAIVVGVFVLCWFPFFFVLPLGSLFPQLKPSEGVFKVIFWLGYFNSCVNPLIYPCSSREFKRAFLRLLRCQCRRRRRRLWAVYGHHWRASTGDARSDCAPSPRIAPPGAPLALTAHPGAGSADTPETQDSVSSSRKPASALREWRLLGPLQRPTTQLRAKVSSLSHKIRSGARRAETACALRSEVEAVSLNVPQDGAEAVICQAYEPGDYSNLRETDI
T1 sequence (P43140 whole entry): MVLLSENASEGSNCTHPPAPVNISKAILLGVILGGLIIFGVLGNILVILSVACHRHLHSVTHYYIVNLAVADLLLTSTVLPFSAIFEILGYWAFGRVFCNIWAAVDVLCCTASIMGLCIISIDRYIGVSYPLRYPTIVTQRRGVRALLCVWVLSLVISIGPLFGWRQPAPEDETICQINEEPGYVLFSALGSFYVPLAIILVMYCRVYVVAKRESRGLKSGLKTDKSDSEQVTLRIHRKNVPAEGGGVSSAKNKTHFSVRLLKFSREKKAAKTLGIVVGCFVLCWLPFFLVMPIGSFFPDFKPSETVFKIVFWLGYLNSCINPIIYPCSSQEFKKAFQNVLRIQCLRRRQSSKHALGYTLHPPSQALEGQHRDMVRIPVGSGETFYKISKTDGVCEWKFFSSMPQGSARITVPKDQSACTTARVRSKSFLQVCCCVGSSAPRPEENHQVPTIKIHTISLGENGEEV

D(2) dopamine receptor = D(2) dopamine receptor (Rattus norvegicus, UniProt P61169); test: Ability to bind at Dopamine receptor D2 of rat corpus striatum by displacing [3H]spiperone; outline: as §1
Rattus norvegicus [3] = test: Spontaneous discharge activity of individual dopaminergic neurons in the ventral tegmentum neurons (A10 DA cells) when administered subcutaneously at a dose of 5.0 mg/kg/day in anesthetized male Sprague-Dawley rats; No effect at a dose of 0.1-6.3 mg/kg; format: functional, organism-based; conditions: A10DA
Rattus norvegicus [4] = test: Spontaneous discharge activity of individual noradrenergic neurons in the locus coeruleus (LC) when administered intravenously in anesthetized male Sprague-Dawley rats; (excitatory); format: functional; conditions: iv
Rattus norvegicus [5] = test: Blockade of apomorphine-induced stereotypy in rats when administered perorally; format: functional; conditions: po
Rattus norvegicus [6] = test: Induction of catalepsy in rats when administered perorally and maximum dose examined was 4 times the ED50 value established in CAR; Inactive; format: functional, organism-based
Rattus norvegicus [7] = test: Spontaneous discharge activity of individual dopaminergic neurons in substantia nigra (A9DA cells) when administered subcutaneously at dose of 5.0 mg/kg/day in anesthetized male Sprague-Dawley rats; small increase in the number of DA cells per track; format: functional, organism-based
Rattus norvegicus [8] = test: Spontaneous discharge activity of individual dopaminergic neurons in the substantia nigra (A9 DA cells) when administered intravenously at a dose of 0.1-6.3 mg/kg in anesthetized male Sprague-Dawley rats; No effect at a dose of 0.1-6.3 mg/kg; format: functional, organism-based; conditions: A9DA
Rattus norvegicus [9] = test: Spontaneous discharge activity of individual dopaminergic neurons in the ventral tegmentum neurons (A10 DA cells) when administered intravenously at a dose of 0.1-6.3 mg/kg in anesthetized male Sprague-Dawley rats; No effect at a dose of 0.1-6.3 m g/kg; format: functional, organism-based; conditions: A10DA
Rattus norvegicus [10] = test: Reversal of trifluoperazine-induced catalepsy in rats when administered perorally; format: functional; conditions: po
Rattus norvegicus [11] = test: Spontaneous discharge activity of individual serotonergic neurons in the dorsal raphe (DR) nucleus when administered intravenously in anesthetized male Sprague-Dawley rats; (Inhibitory); format: functional; conditions: iv
Rattus norvegicus [12] = test: Conditioned avoidance response (CAR) when administered perorally; format: functional; conditions: po
Rattus norvegicus [13] = test: Blockade of Sidman-avoidance activity in rats when administered perorally; format: functional; conditions: po
Outline: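 Rats trained in once-daily Sidman sessions until stable; non-learners after 3 days replaced. Twelve rats dosed 30 min before session. Each rat compared with mean of its previous three drug-free days by paired t test. Testing continued to minimally effective dose; maximum usually 100 mg/kg. MED is mean over 12 animals.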

[14] = molecular target: Serotonin 2 (5-HT2) receptor (Rattus norvegicus, UniProt P30994+P08909+P14842); test: Ability to bind at serotonin 5-hydroxytryptamine 2 receptors of rat cortex by displacing [3H]spiperone

D(2) dopamine receptor, sequence (P61169 whole entry): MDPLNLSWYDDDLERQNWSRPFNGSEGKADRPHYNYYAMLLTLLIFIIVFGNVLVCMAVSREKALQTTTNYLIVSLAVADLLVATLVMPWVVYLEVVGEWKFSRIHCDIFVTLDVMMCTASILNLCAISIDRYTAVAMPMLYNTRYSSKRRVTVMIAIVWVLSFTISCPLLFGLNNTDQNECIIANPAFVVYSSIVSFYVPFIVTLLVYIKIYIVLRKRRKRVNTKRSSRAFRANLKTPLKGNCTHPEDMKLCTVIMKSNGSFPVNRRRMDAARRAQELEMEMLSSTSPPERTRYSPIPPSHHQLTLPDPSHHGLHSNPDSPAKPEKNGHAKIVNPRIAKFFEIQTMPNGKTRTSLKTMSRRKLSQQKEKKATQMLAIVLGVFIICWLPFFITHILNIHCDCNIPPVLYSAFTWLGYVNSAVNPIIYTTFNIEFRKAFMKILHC

IC50 [1]: 33.5 nM
IC50 [2]: 40.9 nM
pIC50 (D(2) dopamine receptor): < 6.00
IC50 [14]: 55.2 nM
SMILES: O=C1COCC(=O)N1CCCCN1CCN(c2nccc3occc23)CC1
ED25 (Rattus norvegicus [3]): inactive
ED25 (Rattus norvegicus [4]): 0.017 mg/kg
ED50 (Rattus norvegicus [5]): 34 mg/kg
ED50 (Rattus norvegicus [6]): inactive
ED25 (Rattus norvegicus [7]): inactive
ED25 (Rattus norvegicus [8]): inactive
ED25 (Rattus norvegicus [9]): inactive
ED50 (Rattus norvegicus [10]): 2.2 mg/kg
ED50 (Rattus norvegicus [11]): 0.01 mg/kg
ED50 (Rattus norvegicus [12]): 11.2 mg/kg
MED (Rattus norvegicus [13]): 25 mg/kg
